Neddylation inh = cullin neddylation inhibition | calls only at 25 µM | 360,000 tested, 0.58% active | P61081+Q13564 | AID 651699 | TR-FRET cullin neddylation, biochemical; in the data active = inhibition above about 36%
procasp3 activ = procaspase-3 (human) activation | 330,000 tested, 0.11% active | AID 463141 | activation, % at 8.5 µM | P42574 | recombinant procaspase-3 D3A, Ac-DEVD-pNA absorbance 405 nm;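 active = activation above the mean of all tested compounds plus 3 SD, cut at about 21% in these data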
Target sequence (P42574 whole entry D9A/D28A/D175A): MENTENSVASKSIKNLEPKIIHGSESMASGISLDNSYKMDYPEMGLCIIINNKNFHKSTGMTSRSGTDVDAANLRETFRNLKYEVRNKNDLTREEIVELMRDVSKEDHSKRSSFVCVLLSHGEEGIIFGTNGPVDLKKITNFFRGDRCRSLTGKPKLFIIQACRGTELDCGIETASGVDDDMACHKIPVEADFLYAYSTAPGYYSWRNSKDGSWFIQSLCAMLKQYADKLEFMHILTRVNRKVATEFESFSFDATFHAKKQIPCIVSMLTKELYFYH
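Test system: Procaspase-3 D3A mutant, all three cleavage aspartates alanine | Dosing: Single dose, 8.5 µM nominal compound, 0.8% DMSO | Schedule: 1 h preincubation, 2 h reaction | Technique: 405 nm absorbance of p-nitroaniline, reads at 0 and 120 min | Repeats: One well per compound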
procasp7 counter = counter-screen: procaspase-7 (human) activation | recombinant procaspase-7, Ac-DEVD-pNA absorbance 405 nm; D23A/D198A/D206A triple mutant, cannot self-cleave; scale: DMSO 0, 5 µM enzyme 100 | activation, % at 8.5 µM | 330,000 tested, 0.093% active;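 active = percent activation above the screen-wide mean plus 3 SD, cut at about 25% in these data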
Target sequence (P55210 whole entry D23A/D198A/D206A): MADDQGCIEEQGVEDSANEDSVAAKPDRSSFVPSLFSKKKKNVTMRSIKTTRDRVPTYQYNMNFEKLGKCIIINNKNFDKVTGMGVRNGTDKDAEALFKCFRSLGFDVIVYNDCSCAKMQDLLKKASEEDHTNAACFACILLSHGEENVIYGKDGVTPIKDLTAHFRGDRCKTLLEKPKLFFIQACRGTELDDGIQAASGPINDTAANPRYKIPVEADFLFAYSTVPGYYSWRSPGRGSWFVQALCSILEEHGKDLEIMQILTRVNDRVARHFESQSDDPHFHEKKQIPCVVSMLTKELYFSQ
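buffer or medium = Zinc-free HEPES/NaCl buffer, pH 7.4 | material = Procaspase-7 triple mutant (PC-7 D3A) | input = 2 µM procaspase-7 mutant as dispensed | signal = Epi-absorbance of released pNA at 405 nm, two timepoints | timing = 1 h preincubation, 2 h reaction | replicates = singlicate compound testing | evaluation = % activation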
KLK7 zymogen act = activates the human kallikrein-7 zymogen; activation, % at 7 µM; 370,000 tested, 0.9% active; purified proKLK7, EDANS-DABCYL substrate fluorescence; 100% is mature enzyme control, 0% vehicle; AID 652039;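 active = activation above the mean of all tested compounds plus 3 SD, computed per campaign excluding outliers beyond control limits, cut at about 13% in these data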
Neddyl inh conf = cullin neddylation inhibition, confirmation. TR-FRET cullin neddylation biochemical assay. 1,800 tested, 13% active. calls only at 25 µM. shares compounds with Neddylation inh; in the data active = inhibition above about 40%;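 note: neddylation substrate is the cullin 1 ring ligase complex with SKP2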
Calls only; n = inactive; x = not tested or not shown; + = active, no number. Only some compounds are listed: those with a hit (about 1.6% of all), similar ones and a draw of the others.

SMILES	Neddylation inh	procasp3 activ	procasp7 counter	KLK7 zymogen act	Neddyl inh conf
C/C(=N\NC(=O)c1c(Cl)cnn1C)c1ccc(NC(=O)c2ccc(Br)o2)cc1	+	x	x	n	n
Cc1ccc2nc(C)cc(C(=O)OCC(=O)Nc3cccnc3Cl)c2c1	+	n	n	n	n
CS(=O)(=O)Nc1ccccc1C(=O)NCCSc1ccccc1	+	n	n	n	n
CNc1ccccc1/C(O)=C(\C#N)C(=O)NCc1cccc2ccccc12	x	x	x	n	x
CC(=O)Nc1ccc(S(=O)(=O)Nc2cccc3cccnc23)cc1	+	n	n	n	+
CC[C@]12c3[nH]c4ccccc4c3CCN1C(=O)C(CC(=O)NCCc1ccccn1)C[C@@H]2C(=O)N1CCN(C(=O)C2CC2)CC1 (stereo not given in full)	n	n	n	n	x
CN(Cc1ccccc1)C(=O)c1cccc(NC(=O)Cc2cccc(NC(=O)C3CCN(C(=O)CCc4ccccc4)CC3)c2)c1	x	x	x	n	x
CC(C)Oc1cc2oc(=O)c3c(c2cc1Cl)CCC3	n	n	n	n	x
CCc1nc2ccc(C(=O)NCc3ccc4c(c3)OCO4)cn2c1N(CC)Cc1cccc(Br)c1	n	x	x	n	x
COc1cc2c(cc1OC)-c1cc(NCc3ccccn3)nc(=O)n1CC2	+	n	n	n	+
Cn1ncc2cc3c(Nc4ccc(Cl)cc4)cccc3nc21	+	x	x	n	+
CC(=O)Nc1cccc(C(C)C2=CCCCC2)c1 (stereo not given)	x	x	x	n	x
NNC(=O)c1ccc(COCC(F)(F)F)cc1	n	n	n	n	x
COC(=O)c1cc(Cl)cc2c(C)c(C3(O)CCCCC3)[nH]c12	x	n	n	n	x
C=CCn1c(N)c(C(=O)Nc2ccccc2)c2nc3ccccc3nc21	n	n	n	n	x
CCOC(=O)NN1C(=O)c2ccccc2NC1c1ccc(N(C)C)cc1 (stereo not given)	n	n	n	n	x
COc1ccc(/C=N/n2c(C)nnc2C)c(OC)c1	n	n	n	n	x
C=CCNC(=O)C(C#N)c1nc2ccccc2nc1N1CCN(Cc2ccccc2)CC1 (stereo not given)	+	n	n	x	n
CC(=O)Nc1cc(-c2ccc(C(=O)N3CCOCC3)cc2)cn2c(-c3ccc(S(C)(=O)=O)cc3)cnc12	+	x	x	n	n
CC(NC(=O)C1=CC=CN2CCS(=O)(=O)N=C12)c1ccc(Cl)cc1Cl (stereo not given)	+	n	n	n	x
CC(C)(CNC(=O)c1ccccc1NS(C)(=O)=O)N1CCCCC1	+	n	n	n	n
CC(=O)N1c2cc(S(=O)(=O)Nc3c(C)n(C)n(-c4ccccc4)c3=O)c(Br)cc2CC1C (stereo not given)	x	x	x	n	x
CCCN1CCN(C(c2cc3cc(OCC)ccc3[nH]c2=O)c2nnnn2C2CCCCC2)CC1 (stereo not given)	+	n	n	n	x
COc1cccc(/C=C/C(=O)OCC(=O)Nc2ccc(Cl)c(S(=O)(=O)N(C)C)c2)c1OC	+	n	n	n	n
COc1ccc(-c2cc3nc(NCCN4CCCC4)n(C)c(=O)c3s2)cc1OC	+	x	x	n	+
SMILES	Neddylation inh	procasp3 activ	procasp7 counter	KLK7 zymogen act	Neddyl inh conf
COC(=O)c1ccc(C=NNC(=O)c2cc(-c3ccc(C)c(C)c3)n[nH]2)cc1	x	x	x	n	x
CCCc1nc(NCCO)c(C#N)c2c1CCCC2	n	n	n	n	x
CCOc1cc2c(C#N)c(N(CC)CC)nc(N)c2c(N)n1	n	n	n	n	x
Cn1c(=O)c2cc(S(=O)(=O)N3CCN(c4ccc(F)cc4)CC3)ccc2n(C)c1=O	x	x	x	n	x
CCOC(=O)C1Cc2c([nH]c3ccccc23)C(C)N1 (stereo not given)	n	n	n	n	x
COC(=O)[C@H](CC(C)C)N(CCc1cn(Cc2ccccc2)nn1)S(=O)(=O)c1ccccc1Br	x	x	x	n	x
COCCCNC(=O)C(C)N1c2cccc3cccc(c23)S1(=O)=O (stereo not given)	+	x	x	n	n
O=C(NC1CCCCC1)C(c1ccc(C(F)(F)F)cc1)n1c(=O)c(-c2ccccc2)nc2ccccc21 (stereo not given)	+	x	x	n	n
Cc1cc(C)cc(Nc2ccc(C(=O)O)cc2N)c1	x	n	n	n	x
Cc1cc(NS(=O)(=O)c2ccc(NS(=O)(=O)c3ccc(Br)cc3)cc2)no1	+	n	n	n	+
Cc1ccccc1Nc1c(-c2cccnc2)nc2ccccn12	+	n	n	n	n
NC(=O)COC(=O)c1ccccc1Nc1ccc(SC(F)F)cc1	+	n	n	n	n
COC(=O)c1ccc2nc(-c3ccc(F)cc3)c(Cc3ccccc3OC)n2c1	+	x	x	n	n
Cc1cc(C)n2nc(C)c(-c3ccccc3)c2n1	n	n	n	n	x
Cc1ccc(C2CC(c3ccccc3)=NN2c2ccc(S(N)(=O)=O)cc2)cc1 (stereo not given)	x	x	x	n	x
COc1ccc(NC(=O)NNC(=O)c2ccc3ccccc3c2O)c(OC)c1	+	n	n	n	n
CCc1ccc(-n2c(=O)c3c(C)c(C(=O)N(C)C)sc3n(CC(=O)NCc3ccco3)c2=O)cc1	n	n	n	n	x
COCCCNC(=O)c1cccn2c(=O)c3cc4ccccc4cc3nc12	+	n	n	n	n
COc1cc(C2C(C#N)=C(N)N(c3ccc(F)cc3)C3=C2S(=O)(=O)CC3)ccc1O (stereo not given)	+	n	n	n	n
COc1ccc(N2CCCN(CC(=O)Nc3ccc(Cl)cc3)CC2)cc1	x	x	x	n	x
Clc1c2c(nc3ccccc13)CCC2	n	n	n	n	x
COc1ccc(S[C@]2(C(=O)N3CCCC3)CC(=O)N(c3ccsc3)[C@@H]2c2ccc(OC)cc2)cc1	x	x	x	n	x
COc1ccc(CNC(=O)COc2cc3c(c4oc(=O)cc(C)c24)CCC(C)(C)O3)cc1	x	n	n	n	x
CCOC(=O)[C@]12CCCCC/C=C\1N(CCc1ccc(Cl)cc1)C(=O)[C@H]2CC(=O)NCCc1ccccc1OC	x	x	x	n	x
C[C@H]1Cn2cnc(C(=O)N(C)Cc3ccccc3)c2C(=O)N1	x	x	x	n	x
SMILES	Neddylation inh	procasp3 activ	procasp7 counter	KLK7 zymogen act	Neddyl inh conf
O=C(CN1c2cccc3cccc(c23)S1(=O)=O)Nc1ccc(F)c(F)c1F	+	n	n	n	n
CC(=O)Nc1cccc(-c2cc(NC=O)c3ncc(-c4ccc(C(C)=O)cc4)n3c2)c1	+	x	x	n	n
Cc1c(C)c2c(OCC(=O)NCC3CCC(C(=O)O)CC3)cc3c(c2oc1=O)CCC(C)(C)O3 (stereo not given)	x	x	x	n	x
CC1(C)CC(=O)c2cc(OCC(=O)N3CCN(c4ccccc4F)CC3)ccc2O1	+	n	n	n	x
Cc1ccccc1CN1[C@@H](C)[C@H](c2ccccc2)Oc2cccc(NCCc3ccccc3)c2S1(=O)=O	x	x	x	n	x
C[C@@H]1CN([C@@H](C)CO)C(=O)c2cc(/C=C/c3ccccc3)cnc2O[C@@H]1CN(C)S(=O)(=O)c1ccc(F)cc1	+	x	x	n	n
COCCCNC(=O)c1c(N)n(-c2ccccc2)c2nc3ccccc3nc12	x	n	n	n	x

From PubChem
